The results in this text go back to ChEMBL document CHEMBL2434839, “Isoxazole derivatives as potent transient receptor potential melastatin type 8 (TRPM8) agonists” (Eur J Med Chem, 2013).

The subject of test [1] is F11. Kind of test: Agonist activity at TRPM8 in differentiated rat/mouse F11 cells assessed as increase in intracellular Ca2+ level at 1 to 100 uM by Fura-2-AM based fluorescence assay relative to menthol. The test is classed as cell-based. The gist of the method: (§1)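 Differentiated F11 cells (≥72 h in 2% FBS plus retinoic acid) in Normal Krebs, pH 7.4, room temperature. Compounds perfused over the stated ranges. Fura-2 340/380 nm ratio read every 3 s after background correction. Peak F/F0 normalized to the maximal menthol response for efficacy. For potency, F/F0 was normalized to each compound's own maximum and fitted to y = max/(1 + […])^n.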

A short description of test [2]: (§2) Agonist activity at TRPM8 in differentiated rat/mouse F11 cells assessed as increase in intracellular Ca2+ level by Fura-2-AM based fluorescence assay. The test is classed as cell-based. The gist of the method: (§3)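 In differentiated F11 cells, L-menthol was perfused for 20 s at 1–300 µM in Normal Krebs, pH 7.4, room temperature. Fura-2 340/380 ratio was imaged every 3 s as F/F0. EC50 came from a fit to y = max/(1 + x/EC50)^n. Mean ± SEM of 23–28 determinations over at least 3 sessions.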

Test [3] deals with F11. The test is described as §2. The test is classed as cell-based. In outline: as §3
Test [4] relates to F11. Description: Agonist activity at TRPM8 in differentiated rat/mouse F11 cells assessed as increase in intracellular Ca2+ level at 0.1 to 300 uM by Fura-2-AM based fluorescence assay relative to menthol. The test is classed as cell-based. The gist of the method:
as §1

For test [5], the system named is F11. Kind of test: Agonist activity at TRPM8 in differentiated rat/mouse F11 cells assessed as increase in intracellular Ca2+ level at 10 to 1000 uM by Fura-2-AM based fluorescence assay relative to menthol. The test is classed as cell-based. The gist of the method: as §1
Test [6] concerns Mus musculus. Kind of test: Potentiation of acetone-induced cold allodynic response in Swiss CD-1 mouse chronic constriction injury model applied topically 20 mins prior to acetone-challenge measured for 14 to 16 mins post acetone-challenge. The test is classed as functional, organism-based. The gist of the method: (§4)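 Male Swiss CD1 mice (30–35 g) with sciatic nerve chronic constriction injury under xylazine/ketamine i.p. Day 14: 50 µl of compound at 20% w/v in absolute ethanol applied topically to the operated paw (vehicle: ethanol). After 20 min, acetone applied. Brisk paw withdrawals counted in three 2-min windows about 5 min apart, as totals and per phase. n = 6 per group.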

Test [7] has as its system F11. Description: Agonist activity at TRPM8 in differentiated rat/mouse F11 cells assessed as increase in intracellular Ca2+ level at 1 to 300 uM measured after 1 to 15 seconds by Fura-2-AM based fluorescence assay. The test is classed as cell-based. The gist of the method: as §3
Test [8] has as its system F11. Kind of test: Agonist activity at TRPM8 in differentiated rat/mouse F11 cells at 100 uM treated in Ca2+-free solution by Fura-2-AM based fluorescence assay. The test is classed as cell-based. The gist of the method: (§5)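 Fura-2 ratiometric Ca2+ imaging in F11 cells differentiated ≥72 h in medium with 2% FBS and retinoic acid, on poly-L-lysine coverslips, at room temperature in Normal Krebs (mM: NaCl 160, KCl 5.5, CaCl2 1.5, MgSO4 1.2, HEPES 10, glucose 10, pH 7.4). Menthol 100 µM perfused alone, with BCTC co-perfusion, or in Ca2+-free solution plus 1 mM EDTA. Peak F/F0 quantified.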

In test [9] the test system is F11. Kind of test: Agonist activity at TRPM8 in differentiated rat/mouse F11 cells assessed as effect on intracellular Ca2+ level at 100 uM by Fura-2-AM based fluorescence assay in presence of TRPM8 antagonist BCTC. The test is classed as cell-based. In outline: as §5
The test system of test [10] is Mus musculus. Kind of test: Potentiation of acetone-induced cold allodynic response in Swiss CD-1 mouse chronic constriction injury model applied topically 20 mins prior to acetone-challenge measured for 7 to 9 mins post acetone-challenge. The test is classed as functional, organism-based. In outline:
as §4

The nature of test [11]: (§6) Agonist activity at TRPM8 in differentiated rat/mouse F11 cells assessed as increase in intracellular Ca2+ level measured after 20 seconds by Fura-2-AM based fluorescence assay. The test is classed as cell-based. The gist of the method:
as §3

The test system of test [12] is F11. The test is described as §6. The test is classed as cell-based. In outline: as §3
For test [13], the system named is Mus musculus. Description: Potentiation of acetone-induced cold allodynic response in Swiss CD-1 mouse chronic constriction injury model applied topically 20 mins prior to acetone-challenge measured up to 2 mins post acetone-challenge. The test is classed as functional, organism-based. In outline:
as §4

For test [14], the system named is Mus musculus. Kind of test: Potentiation of acetone-induced cold allodynic response in Swiss CD-1 mouse chronic constriction injury model applied topically 20 mins prior to acetone-challenge. The test is classed as functional, organism-based. The gist of the method:
as §4

The test system of test [15] is F11. Description: Agonist activity at TRPM8 in differentiated rat/mouse F11 cells assessed as increase in intracellular Ca2+ level at 0.01 to 100 uM by Fura-2-AM based fluorescence assay relative to menthol. The test is classed as cell-based. In outline:
as §1

In test [16] the test system is F11. Description: Agonist activity at TRPM8 in differentiated rat/mouse F11 cells assessed as increase in intracellular Ca2+ level at 1 to 500 uM by Fura-2-AM based fluorescence assay relative to menthol. The test is classed as cell-based. In outline:
as §1

The subject of test [17] is F11. Kind of test: Agonist activity at TRPM8 in differentiated rat/mouse F11 cells assessed as increase in intracellular Ca2+ level at 0.001 to 30 uM by Fura-2-AM based fluorescence assay relative to menthol. The test is classed as cell-based. The gist of the method: as §1
Test [18] relates to F11. Description: Agonist activity at TRPM8 in differentiated rat/mouse F11 cells assessed as increase in intracellular Ca2+ level at 0.01 to 30 uM by Fura-2-AM based fluorescence assay relative to menthol. The test is classed as cell-based. The gist of the method:
as §1

Test [19] relates to F11. Kind of test: Agonist activity at TRPM8 in differentiated rat/mouse F11 cells assessed as increase in intracellular Ca2+ level at 0.3 to 100 uM by Fura-2-AM based fluorescence assay relative to menthol. The test is classed as cell-based. In outline: as §1

The source made the active and inactive calls. No cut-off for these calls is given here.

By EC50 is commonly meant the concentration that produces a half-maximal response.

For the compound `CCCCNc1ccon1`, the Efficacy in test [1] was determined as 69%. In test [2], the EC50 was determined as 17.3 µM. The Activity result in test [3] is “Dose-dependent effect”.

Regarding `Cc1cc(NCc2ccc([N+](=O)[O-])cc2)no1`, the Efficacy in test [4] came out at 74%. Also, the EC50 in test [2] is 18.9 µM. Besides, the Activity result in test [3] was “Dose-dependent effect”.

Regarding `CCCCNc1cc(C)no1`, the Efficacy in test [5] came to 32%. For the same compound, the EC50 in [2] was 100 µM. In [3], the Activity result was “Dose-dependent effect”.

As for `Cc1cc(NCc2ccccc2[N+](=O)[O-])no1`, the Efficacy in test [4] amounted to 66%. Moreover, the EC50 in [2] was found to be 12 µM. The Activity result in [3] was “Dose-dependent effect”.

For `CC(C)CNc1ccon1`, the Efficacy in [1] worked out at 72%. In addition, in [2], the EC50 was determined as 13.2 µM. Further, the Activity entry in test [3] was “Dose-dependent effect”.

For `CC(C)[C@@H]1CC[C@@H](C)C[C@H]1O` [LEVOMENTHOL], the outcome in [6], in test [8], in test [9] and in test [13] was inactive. Also, the result in test [7] and in test [10] was Active. Moreover, in test [11], the EC50 turned out to be 23.4 µM. In [12], the Activity entry was “Dose-dependent effect”.

Regarding `CCCCNc1cc(C)on1`, the outcome in [6], in [14] and in test [10] was inactive. Further, the EC50 in test [2] was found to be 3.6 µM. Besides, the Activity entry in test [3] is “Dose-dependent effect”. The outcome in test [13] was Active. In test [15], the Efficacy came out at 89%.

Consider `Cc1cc(NCC(C)C)on1`, for which the Efficacy in test [16] was 36%. Moreover, in test [2], the concentration giving a half-maximal response (EC50) was determined as 48.4 µM. Also, the Activity entry in test [3] is “Dose-dependent effect”.

In the case of `Cc1cc(NC(C)C)no1`, the result in test [6] and in test [10] was inactive. Also, the Efficacy in test [17] was determined as 53%. The Activity entry was “tde” in [14] (TDE = time-dependent effect) and “Dose-dependent effect” in [3]. Further, in test [2], the EC50 is 0.1 µM. For the same compound, the outcome in test [13] was Active.

`Cc1cc(NCc2ccccc2)no1`: the result in [6], in test [14], in [10] and in [13] was inactive. Moreover, in test [5], the Efficacy worked out at 82%. The EC50 in test [2] is 400 µM. In [3], the Activity result was “Dose-dependent effect”.

With `Cc1cc(NCC(C)C)no1`, the result in [6] and in test [10] was inactive. Moreover, the Activity result in [14] (TDE = time-dependent effect) is “tde”; in [3] it was “Dose-dependent effect”. In test [2], the EC50 was determined as 0.16 µM. Further, in test [13], the outcome was Active. The Efficacy in [18] worked out at 58%.

For `Cc1cc(NCC2CCCCC2)no1`, the Efficacy in test [19] was 64%. Also, the EC50 in [2] came to 13.9 µM. In addition, in [3], the Activity result is “Dose-dependent effect”.

Regarding `Cc1cc(NCCC(C)C)no1`, the result in test [6] and in [10] was inactive. Further, the figures for the Activity result in [14] (TDE = time-dependent effect) and in [3] were “tde” and “Dose-dependent effect”, respectively. For the same compound, in test [2], the EC50 was 0.5 µM. Further, in [13], the result was Active. In addition, in [15], the Efficacy amounted to 66%.
